Data reported in ChEMBL document CHEMBL1121573, “2-(Aminomethyl)phenols, a new class of saluretic agents. 1. Effects of nuclear substitution” (J Med Chem, 1980).
Several values for one entry are separate records, joined by “and”; a condition that tells them apart may be missing. Identical values can stand only once.

Legend:
[1] = Compound administered orally at a dose of 5 mg/kg was evaluated for salidiuretic activity measured as sodium ion excretion in Rat; assay type: organism-based; parameters: dose 5 mg/kg; settings: Urine
In short: (§1)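 Female Charles-River rats (150–170 g), overnight on sugar diet with water ad libitum. Compound dissolved in DMF, diluted with water containing Tween 80 (final 4% DMF), given po in 5.0 mL; concurrent vehicle placebo. Three rats per metabolism cage; 0–5 h urine analysed for Na+, K+, Cl-. Values: mequiv × 100 per cage, geometric means of three cages per dose; scored 0–6 by Na+.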

Rattus norvegicus [2] = experiment: Maximum fall in mean arterial blood pressure was measured in SH rats when compound was administered at 40 mg/kg perorally; assay type: functional; settings: route oral
Canis familiaris [3] = experiment: Oral diuretic activity was evaluated by measuring K+ excretion in dog at 10 mg/kg after ip administration (0-6 hr); assay type: ADME, organism-based, Canis lupus familiaris, Urine; parameters: dose 10 mg/kg, route intraperitoneal; settings: in vivo
In short: (§2)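 Spontaneous urine was pooled with bladder urine collected by catheterization at 6 h. Volume was measured and Na+, K+ and Cl− were determined by standard methods. Values are geometric means.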

Rattus norvegicus [4] = experiment: Oral diuretic activity was evaluated by measuring K+ excretion in Rat at 9 mg/kg […] (0-5 hr); assay type: ADME, organism-based, Urine; parameters: dose 9 mg/kg
In short: (§3)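 Female Charles-River rats (150–170 g) were kept overnight on a sugar diet with water ad libitum. Test substance was dissolved in DMF and diluted with water containing Tween 80 to a final 4% DMF vehicle, then given po in 5.0 mL. Rats were housed three per metabolism cage, and 0–5 h urine was assayed for Na⁺, K⁺ and Cl⁻ alongside concurrent placebo groups. Values are mequiv × 100 per cage, geometric means of three cages per dose.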

Rattus norvegicus [5] = organism: Rattus norvegicus; experiment: Time taken for the decrease in arterial pressure was measured; assay type: functional, Artery
Canis familiaris [6] = experiment: Oral diuretic activity was evaluated by measuring K+ excretion in dog at 5 mg/kg after ip administration (0-6 hr); assay type: ADME, organism-based, Canis lupus familiaris, Urine; parameters: dose 5 mg/kg, route intraperitoneal; settings: in vivo; in short: as §2
Canis familiaris [7] = experiment: Oral diuretic activity was evaluated by measuring Cl- excretion in dog at 1 mg/kg after […] (0-6 hr); assay type: ADME, organism-based, Canis lupus familiaris, Urine; parameters: dose 1 mg/kg, route intraperitoneal; settings: in vivo
Rattus norvegicus [8] = experiment: Oral diuretic activity was evaluated by measuring Na+ excretion in Rat at 9 mg/kg after […] (0-5 hr); assay type: ADME, organism-based, Urine; parameters: dose 9 mg/kg; settings: in vivo, ip
In short: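 Female Charles-River rats (150–170 g) were kept overnight on a sugar diet with water ad libitum. Compound was dissolved in DMF, then diluted with water containing Tween 80 (3 drops/100 mL) to a final 4% DMF, and given po in 5.0 mL. Rats were housed three per metabolism cage. Urine from 0–5 h was analysed for Na+, K+ and Cl−, with concurrent placebo controls. Values are mequiv × 100 per cage, geometric mean of three cages per dose.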

Rattus norvegicus [9] = experiment: Compound administered orally at a dose of 81 mg/kg was evaluated for salidiuretic activity measured as sodium ion excretion in Rat; assay type: ADME, organism-based, Urine; parameters: dose 81 mg/kg, route oral; unit not given beside the values; settings: in vivo, po; in short: as §1
Rattus norvegicus [10] = experiment: Oral diuretic activity was evaluated by measuring Cl- excretion in Rat at 27 mg/kg […] (0-5 hr); assay type: ADME, organism-based, Urine; parameters: dose 27 mg/kg; settings: in vivo
Canis familiaris [11] = experiment: Oral diuretic activity was evaluated by measuring Cl- excretion in dog at 0.3 mg/kg after […] (0-6 hr); assay type: ADME, organism-based, Canis lupus familiaris, Urine; parameters: dose 0.3 mg/kg, route intraperitoneal; settings: in vivo
Canis familiaris [12] = experiment: Oral diuretic activity was evaluated by measuring Na+ excretion in dog at 10 mg/kg after ip administration (0-6 hr); assay type: ADME, organism-based, Canis lupus familiaris, Urine; parameters: dose 10 mg/kg, route intraperitoneal; settings: in vivo; in short: as §2
Canis familiaris [13] = experiment: Oral diuretic activity was evaluated by measuring K+ excretion in dog at 1 mg/kg after ip administration (0-6 hr); assay type: ADME, organism-based, Canis lupus familiaris, Urine; parameters: dose 1 mg/kg, route intraperitoneal; settings: in vivo; in short: as §2
Canis familiaris [14] = experiment: Oral diuretic activity was evaluated by measuring Na+ excretion in dog at 1 mg/kg after ip administration (0-6 hr); assay type: ADME, organism-based, Canis lupus familiaris, Urine; parameters: dose 1 mg/kg, route intraperitoneal; settings: in vivo; in short: as §2
Canis familiaris [15] = experiment: Oral diuretic activity was evaluated by measuring K+ excretion in dog at 0.3 mg/kg after […] (0-6 hr); assay type: ADME, organism-based, Canis lupus familiaris, Urine; parameters: dose 0.3 mg/kg, route intraperitoneal; settings: in vivo
Rattus norvegicus [16] = experiment: Oral diuretic activity was evaluated by measuring K+ excretion in Rat at 27 mg/kg […] (0-5 hr); assay type: ADME, organism-based, Urine; parameters: dose 27 mg/kg; in short: as §3
Rattus norvegicus [17] = experiment: Oral diuretic activity was evaluated by measuring K+ excretion in Rat at 81 mg/kg after […] (0-5 hr); assay type: ADME, organism-based, Urine; parameters: dose 81 mg/kg; in short: as §3
Rattus norvegicus [18] = experiment: Maximum fall in mean arterial blood pressure was measured in SH rats when compound was administered at 20 mg/kg perorally; assay type: functional; settings: route oral
Canis familiaris [19] = experiment: Oral diuretic activity was evaluated by measuring Na+ excretion in dog at 5 mg/kg after ip administration (0-6 hr); assay type: ADME, organism-based, Canis lupus familiaris, Urine; parameters: dose 5 mg/kg, route intraperitoneal; settings: in vivo; in short: as §2
Rattus norvegicus [20] = experiment: Evaluated for salidiuretic activity measured as sodium ion excretion in Rat, administered orally at a dose of 50 mg/kg; assay type: functional, Urine; parameters: unit not given beside the values; settings: route oral; in short: as §1
Canis familiaris [21] = experiment: Oral diuretic activity was evaluated by measuring Cl- excretion in dog at 5 mg/kg after […] (0-6 hr); assay type: ADME, organism-based, Canis lupus familiaris, Urine; parameters: dose 5 mg/kg, route intraperitoneal; settings: in vivo
Canis familiaris [22] = experiment: Oral diuretic activity was evaluated by measuring Cl- excretion in dog at 10 mg/kg after […] (0-6 hr); assay type: ADME, organism-based, Canis lupus familiaris, Urine; parameters: dose 10 mg/kg, route intraperitoneal; settings: in vivo
[23] = Evaluated for salidiuretic activity measured as sodium ion excretion in Rat, administered orally at a dose of 16.5 mg/kg; assay type: organism-based; parameters: dose 16.5 mg/kg; settings: Urine; in short: as §1
Canis familiaris [24] = experiment: Oral diuretic activity was evaluated by measuring Na+ excretion in dog at 0.3 mg/kg after ip administration (0-6 hr); assay type: ADME, organism-based, Canis lupus familiaris, Urine; parameters: dose 0.3 mg/kg, route intraperitoneal; settings: in vivo; in short: as §2
Rattus norvegicus [25] = experiment: Oral diuretic activity was evaluated by measuring K+ excretion in Rat at 3 mg/kg […] (0-5 hr); assay type: ADME, organism-based, Urine; parameters: dose 3 mg/kg; in short: as §3
Rattus norvegicus [26] = experiment: Maximum fall in mean arterial blood pressure was measured in SH rats when compound was administered at 10 mg/kg perorally; assay type: functional; settings: route oral
Rattus norvegicus [27] = experiment: Oral diuretic activity was evaluated by measuring Cl- excretion in Rat at 3 mg/kg […] (0-5 hr); assay type: ADME, organism-based, Urine; parameters: dose 3 mg/kg, route intraperitoneal; settings: in vivo
Canis familiaris [28] = experiment: Salidiuretic activity in dog following i.v. dosing at 5 mg/kg; assay type: functional, Canis lupus familiaris, Urine; parameters: unit not given beside the values; settings: route intravenous
In short: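 Conditioned female mongrel dogs, postabsorptive, got a 500 mL oral water load 1 h before pentobarbital anesthesia (30 mg/kg iv). After replicate 15-min control collections, compound was given as an iv stat injection.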

Q: With `NS(=O)(=O)c1cc2c(cc1Cl)NCNS2(=O)=O` [HYDROCHLOROTHIAZIDE] as the compound, how does the Diuretic activity [1] read?
A: 0.4

Q: What about the MAP (Rattus norvegicus [2]) of the same compound?
A: 26 mmHg

Q: And the Diuretic activity (Canis familiaris [3])?
A: 7.1

Q: What about the Diuretic activity (Rattus norvegicus [4]) of the same compound?
A: 0.38

Q: What about the Duration (Rattus norvegicus [5]) of the same compound?
A: >8 h and 12 h

Q: What about the Diuretic activity (Canis familiaris [6]) of the same compound?
A: 7.4

Q: And the Diuretic activity (Canis familiaris [7])?
A: 22

Q: And the Diuretic activity (Rattus norvegicus [8])?
A: 1.12

Q: What about the Diuretic activity (Rattus norvegicus [9]) of the same compound?
A: 2.4

Q: What about the Diuretic activity (Rattus norvegicus [10]) of the same compound?
A: 1.56

Q: And the Diuretic activity (Canis familiaris [11])?
A: 8.57

Q: What about the Diuretic activity (Canis familiaris [12]) of the same compound?
A: 19.6

Q: And the Diuretic activity (Canis familiaris [13])?
A: 4.8

Q: What about the Diuretic activity (Canis familiaris [14]) of the same compound?
A: 16.4

Q: And the Diuretic activity (Canis familiaris [15])?
A: 1.98

Q: What about the Diuretic activity (Rattus norvegicus [16]) of the same compound?
A: 0.34

Q: What about the Diuretic activity (Rattus norvegicus [17]) of the same compound?
A: 0.37

Q: And the MAP (Rattus norvegicus [18])?
A: 25 mmHg

Q: What about the Diuretic activity (Canis familiaris [19]) of the same compound?
A: 18.8

Q: And the Diuretic activity (Rattus norvegicus [20])?
A: 1.8

Q: What about the Diuretic activity (Canis familiaris [21]) of the same compound?
A: 26.3

Q: And the Diuretic activity (Canis familiaris [22])?
A: 22.9

Q: What about the Diuretic activity [23] of the same compound?
A: 0.6

Q: What about the Diuretic activity (Canis familiaris [24]) of the same compound?
A: 5.4

Q: What about the Diuretic activity (Rattus norvegicus [25]) of the same compound?
A: 0.34

Q: And the MAP (Rattus norvegicus [26])?
A: 14 mmHg

Q: And the Diuretic activity (Rattus norvegicus [27])?
A: 1.54

Q: And the Diuretic activity (Canis familiaris [28])?
A: 250
